In ChEMBL document CHEMBL5046314, “Repositioning of a Diaminothiazole Series Confirmed to Target the Cyclin-Dependent Kinase CRK12 for Use in the Treatment of African Animal Trypanosomiasis” (J Med Chem, 2022):
Activity calls are given as the source filed them. No cut-off for these calls is given here.

Key:
[1] = system: Trypanosoma brucei brucei; assay: Antitrypanosomal activity against bloodstream Trypanosoma brucei brucei infected in NMRI mouse assessed as parasite growth inhibition at 3 mg/kg, po BID for 4 days; format: functional; design: scale not given: the % may be the effect or the level left; settings: time 4 day
Trypanosoma vivax [2] = assay: Antitrypanosomal activity against bloodstream Trypanosoma vivax STIB 719/ ILRAD 560 infected in NMRI mouse assessed as reduction in parasitemia at 10 mg/kg, sc BID for 4 days and measured twice a week for 21 days; format: functional; design: scale not given: the % may be the effect or the level left; settings: time 21 day
Trypanosoma vivax [3] = assay: Antitrypanosomal activity against bloodstream Trypanosoma vivax STIB 719/ ILRAD 560 infected in NMRI mouse assessed as reduction in parasitemia at 30 mg/kg, sc administered as single dose and measured twice a week for 21 days; format: functional; design: scale not given: the % may be the effect or the level left; settings: time 21 day
Trypanosoma congolense [4] = assay: Antitrypanosomal activity against bloodstream Trypanosoma congolense KONT 2/133 infected in Friesian-Holstein calf assessed as reduction in parasitemia at 5 mg/kg, sc BID and measured after 3 days; format: functional, organism-based; settings: time 3.0 day
Trypanosoma vivax [5] = assay: Antitrypanosomal activity against bloodstream Trypanosoma vivax STIB 719/ ILRAD 560 infected in NMRI mouse assessed as reduction in parasitemia at 3 mg/kg, sc QD for 4 days and measured twice a week for 21 days; design: scale not given: the % may be the effect or the level left; settings: time 21 day
Trypanosoma vivax [6] = assay: Antitrypanosomal activity against bloodstream Trypanosoma vivax STIB 719/ ILRAD 560 infected in NMRI mouse assessed as reduction in parasitemia at 10 mg/kg, sc administered for 4 days; format: functional
Trypanosoma congolense [7] = assay: Antitrypanosomal activity against bloodstream Trypanosoma congolense IL3000 infected in NMRI mouse assessed as reduction in parasitemia at 10 mg/kg, sc administered once daily for 4 days; format: functional
Trypanosoma vivax [8] = assay: Antitrypanosomal activity against bloodstream Trypanosoma vivax STIB 719/ ILRAD 560 infected in NMRI mouse assessed as reduction in parasitemia at 3 mg/kg, sc administered for 4 days; format: functional; design: scale not given: the % may be the effect or the level left; settings: time 4 day
Trypanosoma congolense [9] = assay: Antitrypanosomal activity against bloodstream Trypanosoma congolense IL3000 infected in NMRI mouse assessed as reduction in parasitemia at 3 mg/kg, sc administered for 4 days; format: functional; design: scale not given: the % may be the effect or the level left; settings: time 4 day
Trypanosoma vivax [10] = assay: Antitrypanosomal activity against bloodstream Trypanosoma vivax STIB 719/ ILRAD 560 infected in NMRI mouse assessed as reduction in parasitemia at 10 mg/kg, sc administered for 2 days; format: functional; design: scale not given: the % may be the effect or the level left; settings: time 2 day
Trypanosoma congolense [11] = assay: Antitrypanosomal activity against bloodstream Trypanosoma congolense IL3000 infected in Fulani Zebu cattle assessed as reduction in parasitemia at 10 mg/kg, IM administered as single dose monitered for 100 days; format: functional, organism-based; settings: time 100.0 day
Outline: (§1)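 Female Fulani Zebu cattle infected with the named strain received 10 mg/kg of the free base by IM injection. The vehicle was Kolliphor EL, N-methyl pyrrolidone, 2-pyrrolidone and 11% water. Dosing was once or twice 15 h apart. Saline vehicle controls got 0.2 mL/kg twice, 15 h apart. Animals were followed for 100 days after treatment to score cure.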

Trypanosoma vivax [12] = assay: Antitrypanosomal activity against bloodstream Trypanosoma vivax STIB 719/ ILRAD 560 infected in Fulani Zebu cattle assessed as reduction in parasitemia at 10 mg/kg, IM administered as single dose monitered for 100 days; format: functional, organism-based; settings: time 100.0 day; outline: as §1
Trypanosoma vivax [13] = assay: Antitrypanosomal activity against bloodstream Trypanosoma vivax STIB 719/ ILRAD 560 infected in Fulani Zebu cattle assessed as reduction in parasitemia at 10 mg/kg, IM administered twice daily and measured after for 100 days; format: functional, organism-based; settings: time 100.0 day; outline: as §1
Trypanosoma vivax [14] = assay: Antitrypanosomal activity against bloodstream Trypanosoma vivax STIB 719/ ILRAD 560 infected in Fulani Zebu cattle assessed as reduction in parasitemia at 10 mg/kg, IM administered twice daily and measured after 4 days; format: functional, organism-based; settings: time 4.0 day
Trypanosoma congolense [15] = assay: Antitrypanosomal activity against bloodstream Trypanosoma congolense IL3000 infected in NMRI mouse assessed as reduction in parasitemia at 10 to 100 ng/ml administered via sc implanted ALZET osmotic pumps for 48 hrs; format: functional, organism-based; settings: dose 10-100 ng/ml

Compound CC(C)CS(=O)(=O)N[C@H]1CC[C@H](Nc2nc(N)c(C(=O)c3c(F)cccc3F)s2)CC1 has an Activity [1] of 100%, an Activity (Trypanosoma vivax [2]) of 100% and an Activity (Trypanosoma vivax [3]) of 100%. The Activity (Trypanosoma congolense [4]) was “Active” and the Activity (Trypanosoma vivax [5]) was 100%.

CC(C)CS(=O)(=O)N[C@H]1CC[C@H](Nc2nc(N)c(C(=O)c3c(F)cc(CN4CCN(C)CC4)cc3F)s2)CC1 was tested, and the Activity (Trypanosoma vivax [6]; time 4.0 day) was “inactive”.

For CC(C)CS(=O)(=O)N[C@H]1CC[C@H](Nc2nc(N)c(C(=O)c3c(F)cc(CN4CCOCC4)cc3F)s2)CC1, the Activity (Trypanosoma congolense [7]; time 4.0 day) was “inactive” and the Activity (Trypanosoma vivax [6]; time 4.0 day) was “inactive”.

CC(C)CS(=O)(=O)N[C@H]1CC[C@H](Nc2nc(N)c(C(=O)c3c(Cl)cccc3Cl)s2)CC1 gave an Activity (Trypanosoma vivax [8]) of 100% and an Activity (Trypanosoma congolense [9]) of 100%.

For CC(C)CS(=O)(=O)N[C@H]1CC[C@H](Nc2nc(N)c(C(=O)c3c(F)cc(CN4CCCC4)cc3F)s2)CC1.Cl, the Activity (Trypanosoma vivax [6]; time 4 day) was 100%.

Compound CNCc1cc(F)c(C(=O)c2sc(N[C@H]3CC[C@H](NS(=O)(=O)CC(C)C)CC3)nc2N)c(F)c1.Cl has an Activity (Trypanosoma congolense [7]; time 4 day) of 100% and an Activity (Trypanosoma vivax [6]; time 4 day) of 100%.

For CC(C)CS(=O)(=O)N[C@H]1CC[C@H](Nc2nc(N)c(C(=O)c3c(F)cc(CN(C)C)cc3F)s2)CC1, the Activity (Trypanosoma congolense [7]; time 4 day) was 100%, the Activity (Trypanosoma vivax [8]) was 100% and the Activity (Trypanosoma vivax [6]; time 4 day) was 100%. The Activity (Trypanosoma vivax [10]) was 100%, the Activity (Trypanosoma congolense [11]) was “inactive” and the Activity (Trypanosoma vivax [12]) was “inactive”. For the same compound, the Activity (Trypanosoma vivax [13]) was “inactive”, the Activity (Trypanosoma vivax [14]) was “inactive” and the Activity (Trypanosoma congolense [15]) was “Active”.
